# Assay results collected from several papers.
# Compare with care: the assays were run in different laboratories. pIC50, pKd: −log10 of the molar value.
SMILES,tested on,test,system,conditions,quantity,value
CN(C)CCc1c[nH]c2ccccc12,,,"human, plasma","intravenous, 9 mg, 7 min, healthy volunteers, infusion",concentration,15.9 ng/mL
CC(C)[C@H](NC(=O)c1ccccc1NC(=O)c1ccccc1)C(=O)N[C@H](CO)C(C)C,MRC5,"cell growth or viability, MTT",,72 h,CC50,> 250 µM
CC(C)=CCOc1c2occc2cc2ccc(=O)oc12,MRC5,"cell growth or viability, MTT",,24 h,pIC50,< 4.00
CONC(=O)[C@H]1[C@@H](O)[C@@]2(O)c3c(OC)cc(OC)cc3O[C@@]2(c2ccc(OC)cc2)[C@@H]1c1ccccc1,MDA-MB-231,"cell growth or viability, SRB",,,pIC50,8.72
COc1ccc(C(=O)Nc2ccccc2C(=O)N[C@H](C(=O)N[C@H](CO)C(C)C)C(C)C)cc1,MRC5,"cell growth or viability, MTT",,72 h,CC50,> 250 µM
C=C(C)[C@@H]1CC[C@]2(NCCN3CCS(=O)(=O)CC3)CC[C@]3(C)[C@H](CC[C@@H]4[C@@]5(C)CC=C(C6=CC[C@@](COc7ncccc7C#N)(C(=O)O)CC6)C(C)(C)[C@@H]5CC[C@]43C)[C@@H]12,,,"human, plasma","oral, 100 mg, 24 h, fed, tablet",concentration,408 ng/mL
CC(=O)NC(CC(C)C)C(=O)NC(CC(C)C)C(=O)NC(Cc1ccc(O)cc1)C(N)=O (centres unmarked),"ABCB1 (Cricetulus griseus, UniProt P21448)","binding, fluorescence",,,pKd,4.55
CCCCCCCCCCCC(=O)NC(C)(C)C(=O)N1CCC[C@H]1C(=O)NC(C)(C)C(=O)NC(C)(C)C(=O)N1CCC[C@H]1C(=O)NC(C)(C)C(=O)NC(C)(C)C(=O)N1CCC[C@H]1C(=O)N[C@@H](C)C(=O)NC(C)(C)C(=O)NCCC(=O)N[C@@H](C)C(=O)NC(C)(C)C(=O)NC(C)(C)C(=O)NCCC(=O)NC(C)(C)C(=O)NC(C)(C)C(=O)NC(C)(C)C(=O)N[C@@H](C)C(=O)NCCC(=O)O,MDA-MB-231,"cell growth or viability, MTT",,24 h,pIC50,6.00
